Test results published in ChEMBL document CHEMBL1137786, “Design, synthesis, biological evaluation, and structure-activity relationship (SAR) discussion of dipeptidyl boronate proteasome inhibitors, part I: comprehensive understanding of the SAR of alpha-amino acid boronates” (J Med Chem, 2009).
pIC50: −log10 of the molar value.

Legend:
[1] = Inhibition of chymotrypsin-like activity of human 20s proteasome beta 5 subunit assessed as hydrolysis of fluorogenic substrate
NCI-H460 = test: Cytotoxicity against human H460 cells after 72 hrs by MTT assay; assay type: functional, cell-based; conditions: NCI-H460, 72 h
Outline: (§1)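 BGC-823, KB, NCI-H460, HepG2 and SW-480 cells were maintained in RPMI 1640 with 10% FBS at 37 °C, 5% CO2. MTT added from a 5 mg/mL solution for 4 h at 37 °C. Formazan dissolved in DMSO after centrifugation, A540 read.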

SW480 = test: Cytotoxicity against human SW480 cells after 72 hrs by MTT assay; assay type: functional, cell-based; conditions: SW480, 72 h; outline: as §1
SK-OV-3 = test: Cytotoxicity against human SKOV3 cells after 72 hrs by MTT assay; assay type: functional, cell-based; conditions: SK-OV-3, 72 h
Outline: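 SKOV-3 cells were cultured in McCoy's 5A with 10% FBS at 37 °C, 5% CO2. MTT added from a 5 mg/mL solution for 4 h at 37 °C. Formazan dissolved in DMSO, absorbance measured at 540 nm.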

A549 = test: Cytotoxicity against human A549 cells after 72 hrs by MTT assay; assay type: functional, cell-based; conditions: A549, 72 h
Outline: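 A549 cells were cultured in F12-K with 10% FBS at 37 °C, 5% CO2. MTT from a 5 mg/mL solution added for 4 h at 37 °C. Medium removed after centrifugation, formazan taken up in DMSO, read at 540 nm.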

HeLa = test: Cytotoxicity against human HeLa cells after 72 hrs by MTT assay; assay type: functional, cell-based
Outline: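 HeLa cells were cultured in EMEM with 10% FBS at 37 °C, 5% CO2. MTT added from a 5 mg/mL solution for 4 h at 37 °C. Plates centrifuged, formazan dissolved in DMSO, A540 read.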

KB = test: Cytotoxicity against human KB cells after 72 hrs by MTT assay; assay type: functional, cell-based; outline: as §1
HepG2 = test: Cytotoxicity against human HepG2 cells after 72 hrs by MTT assay; assay type: functional, cell-based; conditions: HepG2, 72 h; outline: as §1
BGC-823 = test: Cytotoxicity against human BGC823 cells after 72 hrs by MTT assay; assay type: functional, cell-based; conditions: BGC-823, 72 h; outline: as §1
HL-60 = test: Cytotoxicity against human HL60 cells after 72 hrs by MTT assay; assay type: functional, cell-based; conditions: HL-60, 72 h
Outline: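 HL-60 cells grown in IMDM with 20% FBS at 37 °C, 5% CO2. MTT added from a 5 mg/mL solution for 4 h at 37 °C. Plates centrifuged, medium discarded, formazan dissolved in DMSO, absorbance read at 540 nm.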

U-266 = test: Cytotoxicity against human U266 cells after 72 hrs by MTT assay; assay type: functional, cell-based; conditions: U-266, 72 h
Outline: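 U266 myeloma cells were grown in RPMI 1640 with 15% FBS at 37 °C, 5% CO2. MTT added from a 5 mg/mL solution for 4 h at 37 °C. Plates centrifuged, formazan dissolved in DMSO, absorbance at 540 nm.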

pIC50 [1] | SMILES | other results
8.87 | CC(C)C[C@H](NC(=O)[C@H](Cc1cccc2ccccc12)NC(=O)c1cccc2c1CCCC2)B1OC2C[C@@H]3C[C@@H](C3(C)C)[C@]2(C)O1 (some centres not stated) | –
8.94 | CC(C)C[C@H](NC(=O)[C@H](Cc1ccc2ccccc2c1)NC(=O)C1CCCc2ccccc21)B1OC2C[C@@H]3C[C@@H](C3(C)C)[C@]2(C)O1 (some centres not stated) | –
9.12 | CC(C)C[C@H](NC(=O)[C@H](Cc1ccccc1)NC(=O)c1cccc2c1CCCC2)B1O[C@@H]2C[C@@H]3C[C@@H](C3(C)C)[C@]2(C)O1 | –
7.85 | CC(C)C[C@H](NC(=O)[C@H](CC(C)C)NC(=O)C1CCCc2ccccc21)B1O[C@@H]2C[C@@H]3C[C@@H](C3(C)C)[C@]2(C)O1 (some centres not stated) | –
7.76 | CCC(C)[C@H](NC(=O)C1CCCc2ccccc21)C(=O)N[C@@H](CC(C)C)B1O[C@@H]2C[C@@H]3C[C@@H](C3(C)C)[C@]2(C)O1 (some centres not stated) | –
8.12 | CC(C)C[C@H](NC(=O)[C@H](Cc1ccc2ccccc2c1)NC(=O)C1CCCc2ccccc21)B1O[C@@H]2C[C@@H]3C[C@@H](C3(C)C)[C@]2(C)O1 (some centres not stated) | –
8.94 | Cc1ccc(C[C@H](NC(=O)[C@H](Cc2ccccc2)NC(=O)C2CCc3ccccc3C2)B2O[C@@H]3C[C@@H]4C[C@@H](C4(C)C)[C@]3(C)O2)cc1 (some centres not stated) | –
8.17 | Cc1ccc(C[C@H](NC(=O)[C@H](Cc2ccccc2)NC(=O)[C@H]2CCCc3ccccc32)B2O[C@@H]3C[C@@H]4C[C@@H](C4(C)C)[C@]3(C)O2)cc1 | –
8.61 | CC(C)C[C@H](NC(=O)[C@H](Cc1cccc2ccccc12)NC(=O)c1ccc2ccccc2c1)B1O[C@@H]2C[C@@H]3C[C@@H](C3(C)C)[C@]2(C)O1 | –
8.28 | CC1(C)[C@@H]2C[C@H]3OB([C@H](Cc4ccccc4)NC(=O)[C@H](Cc4ccccc4)NC(=O)[C@H]4CCCc5ccccc54)O[C@@]3(C)[C@H]1C2 | –
8.90 | CC1(C)[C@@H]2C[C@H]3OB([C@H](Cc4ccc(F)cc4)NC(=O)[C@H](Cc4ccccc4)NC(=O)[C@H]4CCCc5ccccc54)O[C@@]3(C)[C@H]1C2 | –
8.72 | CCCC[C@H](NC(=O)[C@H](Cc1ccccc1)NC(=O)[C@H]1CCCc2ccccc21)B1O[C@@H]2C[C@@H]3C[C@@H](C3(C)C)[C@]2(C)O1 | –
8.37 | CC(C)C[C@H](NC(=O)[C@H](Cc1cccc2ccccc12)NC(=O)C1CCCc2ccccc21)B1O[C@@H]2C[C@@H]3C[C@@H](C3(C)C)[C@]2(C)O1 (some centres not stated) | –
8.38 | CC(C)C[C@H](NC(=O)[C@H](Cc1ccccc1)NC(=O)C1CCCc2ccccc21)B1O[C@@H]2C[C@@H]3C[C@@H](C3(C)C)[C@]2(C)O1 (some centres not stated) | –
8.21 | CC(C)C[C@H](NC(=O)[C@H](Cc1ccc2ccccc2c1)NC(=O)[C@H]1CCCc2ccccc21)B1O[C@@H]2C[C@@H]3C[C@@H](C3(C)C)[C@]2(C)O1 | –
8.29 | CC(C)C[C@H](NC(=O)[C@H](Cc1ccccc1)NC(=O)[C@@H]1CCCc2ccccc21)B1O[C@@H]2C[C@@H]3C[C@@H](C3(C)C)[C@]2(C)O1 | –
8.47 | CC1(C)[C@@H]2C[C@H]3OB([C@H](Cc4ccccc4)NC(=O)[C@H](Cc4ccccc4)NC(=O)C4CCc5ccccc5C4)O[C@@]3(C)[C@H]1C2 (some centres not stated) | –
8.44 | CC(C)C[C@H](NC(=O)[C@H](Cc1c[nH]c2ccccc12)NC(=O)C1CCCc2ccccc21)B1O[C@@H]2C[C@@H]3C[C@@H](C3(C)C)[C@]2(C)O1 (some centres not stated) | –
8.95 | CC(C)C[C@H](NC(=O)[C@H](Cc1ccccc1)NC(=O)[C@H]1CCCc2ccccc21)B1O[C@@H]2C[C@@H]3C[C@@H](C3(C)C)[C@]2(C)O1 | –
7.41 | CC(C)C[C@H](NC(=O)[C@@H](NC(=O)C1CCCc2ccccc21)C(C)C)B1O[C@@H]2C[C@@H]3C[C@@H](C3(C)C)[C@]2(C)O1 (some centres not stated) | –
8.84 | CC(C)C[C@H](NC(=O)[C@H](Cc1ccccc1)NC(=O)C1CCc2ccccc2C1)B1O[C@@H]2C[C@@H]3C[C@@H](C3(C)C)[C@]2(C)O1 (some centres not stated) | –

More lines, now with the values behind:

SMILES | pIC50 [1] | other results
Cc1ccc(C[C@H](NC(=O)[C@H](Cc2c[nH]c3ccccc23)NC(=O)OCc2ccccc2)B2O[C@@H]3C[C@@H]4C[C@@H](C4(C)C)[C@]3(C)O2)cc1 | 8.48 | –
CC(C)(C)OC(=O)N[C@@H](Cc1ccc(O)cc1)C(=O)N[C@@H](Cc1ccccc1)B1O[C@@H]2C[C@@H]3C[C@@H](C3(C)C)[C@]2(C)O1 | 6.94 | –
CC1(C)[C@@H]2C[C@H]3OB([C@H](Cc4ccc(F)cc4)NC(=O)[C@H](Cc4ccccc4)NC(=O)c4cnccn4)O[C@@]3(C)[C@H]1C2 | 8.49 | –
CC(C)C[C@H](NC(=O)[C@H](Cc1c[nH]c2ccccc12)NC(=O)OCc1ccccc1)B1O[C@@H]2C[C@@H]3C[C@@H](C3(C)C)[C@]2(C)O1 | 7.39 | –
CCCC[C@H](NC(=O)[C@H](Cc1ccccc1)NC(C)=O)B1O[C@@H]2C[C@@H]3C[C@@H](C3(C)C)[C@]2(C)O1 | 8.07 | –
CC(=O)N[C@@H](Cc1ccccc1)C(=O)N[C@@H](Cc1ccc(C)cc1)B1O[C@@H]2C[C@@H]3C[C@@H](C3(C)C)[C@]2(C)O1 | 8.56 | –
CC(C)C[C@H](NC(=O)[C@H](Cc1ccc(O)cc1)NC(=O)OC(C)(C)C)B1O[C@@H]2C[C@@H]3C[C@@H](C3(C)C)[C@]2(C)O1 | 7.79 | –
CC(C)C[C@H](NC(=O)OC(C)(C)C)C(=O)N[C@@H](Cc1ccccc1)B1O[C@@H]2C[C@@H]3C[C@@H](C3(C)C)[C@]2(C)O1 | 6.92 | –
Cc1ccc(C[C@H](NC(=O)[C@H](CC(C)C)NC(=O)OC(C)(C)C)B2O[C@@H]3C[C@@H]4C[C@@H](C4(C)C)[C@]3(C)O2)cc1 | 6.33 | –
CC(C)C[C@@H](NC(=O)[C@H](Cc1ccccc1)NC(=O)c1cccc2c1CCCC2)B(O)O | 8.04 | –
CC(C)C[C@@H](NC(=O)[C@H](Cc1ccccc1)NC(=O)C1CCCc2ccccc21)B(O)O (some centres not stated) | 5.64 | –
O=C(N[C@@H](Cc1ccccc1)C(=O)N[C@@H](Cc1ccc(F)cc1)B(O)O)c1cnccn1 | 8.36 | –
CC(C)C[C@H](NC(=O)[C@H](Cc1ccccc1)NC(=O)[C@H]1CCCc2ccccc21)B(O)O | 8.92 | pIC50 (NCI-H460): 7.44; pIC50 (SW480): 7.52; pIC50 (SK-OV-3): 7.40; pIC50 (A549): 7.41; pIC50 (HeLa): 7.43; pIC50 (KB): 7.15; pIC50 (HepG2): 7.22; pIC50 (BGC-823): 6.24; pIC50 (HL-60): 8.02; pIC50 (U-266): 8.64
CC(C)C[C@H](NC(=O)[C@H](Cc1ccccc1)NC(=O)c1cccc2c1CCCC2)B(O)O | 8.80 | pIC50 (NCI-H460): 7.67; pIC50 (SW480): 7.52; pIC50 (SK-OV-3): 7.22; pIC50 (A549): 7.39; pIC50 (HeLa): 7.63; pIC50 (KB): 8.01; pIC50 (HepG2): 7.88; pIC50 (BGC-823): 5.92; pIC50 (HL-60): 8.03; pIC50 (U-266): 8.53
CC(C)C[C@H](NC(=O)[C@H](Cc1ccccc1)NC(=O)c1cnccn1)B1O[C@@H]2C[C@@H]3C[C@@H](C3(C)C)[C@]2(C)O1 | 8.72 | –
CC(C)C[C@H](NC(=O)[C@@H](NC(=O)c1cccc2c1CCCC2)C(C)C)B1O[C@@H]2C[C@@H]3C[C@@H](C3(C)C)[C@]2(C)O1 | 8.16 | –
CC(C)C[C@H](NC(=O)[C@H](CC(C)C)NC(=O)c1cccc2c1CCCC2)B1O[C@@H]2C[C@@H]3C[C@@H](C3(C)C)[C@]2(C)O1 | 8.94 | –
Cc1ccc(C[C@H](NC(=O)[C@H](Cc2ccccc2)NC(=O)c2cnccn2)B2O[C@@H]3C[C@@H]4C[C@@H](C4(C)C)[C@]3(C)O2)cc1 | 8.31 | –
CC(=O)N[C@@H](Cc1ccccc1)C(=O)N[C@@H](CC(C)C)B1O[C@@H]2C[C@@H]3C[C@@H](C3(C)C)[C@]2(C)O1 | 8.63 | –
CCC[C@H](NC(=O)[C@H](CC(C)C)NC(=O)OC(C)(C)C)B1O[C@@H]2C[C@@H]3C[C@@H](C3(C)C)[C@]2(C)O1 | 7.31 | –
CC(C)C[C@@H](NC(=O)[C@H](Cc1ccccc1)NC(=O)c1cnccn1)B(O)O | 6.15 | –
CC(C)C[C@H](NC(=O)[C@H](Cc1ccccc1)NC(=O)c1cnccn1)B(O)O [BORTEZOMIB] | – | pIC50 (NCI-H460): 6.94; pIC50 (SW480): 7.30; pIC50 (SK-OV-3): 6.89; pIC50 (A549): 6.59; pIC50 (HeLa): 7.04; pIC50 (KB): 7.23; pIC50 (HepG2): 7.43; pIC50 (BGC-823): 6.06; pIC50 (HL-60): 8.26; pIC50 (U-266): 8.61
